Here are results for 15 compounds from publication PMC3983351 (Journal of Medicinal Chemistry, 2014).

The nature of the data set: silicate ester hydrolysis rate study by 1H NMR. The note with it: for ∼krel of hydrolysis at C2′: C2′ silicate; for ∼krel of hydrolysis at C2′ / ∼krel of hydrolysis at C7: kobs relative to that of 1d; for ∼krel of hydrolysis at C7: C7 silicate; for difference in krel, triethyl vs trioctyl silicate: 1a vs 1b (PTX) or 4a vs 4b. It counts as physicochemical. In outline:
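About 10 mg silicate ester in 900 μL acetone-d6, then 100 μL of 9:1 v/v D2O/TFA added and mixed. Held at 22 °C ± 1.0 °C. 1H NMR at 500 MHz (16 or 32 transients) at 8–30 time points over more than 3 half-lives. The 2′/7-methine signals of silicate and free taxane were integrated against H5. kobs came from the ln[species] vs time slope (three replicates). krel is kobs divided by that of the reference silicate.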

For the compound `CC(=O)O[C@H]1C(=O)[C@@]2(C)[C@H]([C@H](OC(=O)c3ccccc3)[C@]3(O)C[C@H](OC(=O)[C@H](O[Si](OC(C)C)(OC(C)C)OC(C)C)[C@@H](NC(=O)c4ccccc4)c4ccccc4)C(C)=C1C3(C)C)[C@]1(OC(C)=O)CO[C@@H]1C[C@@H]2O` [1c, 2′-O-[(Triisopropoxy)silyl]paclitaxel], the “∼krel of hydrolysis at C2′” value is 570.
On to `CCO[Si](OCC)(OCC)O[C@H]1C[C@H]2OC[C@@]2(OC(C)=O)[C@H]2[C@H](OC(=O)c3ccccc3)[C@]3(O)C[C@H](OC(=O)[C@H](O[Si](OCC)(OCC)OCC)[C@@H](NC(=O)c4ccccc4)c4ccccc4)C(C)=C([C@@H](OC(C)=O)C(=O)[C@]12C)C3(C)C` [2a, 2′,7-Di-O-(triethoxysilyl)paclitaxel], for which the “∼krel of hydrolysis at C2′” value came to 15000 and the “∼krel of hydrolysis at C7” value is given as 2100.
With `CCCCCCCCO[Si](OCCCCCCCC)(OCCCCCCCC)O[C@H]1C[C@H]2OC[C@@]2(OC(C)=O)[C@H]2[C@H](OC(=O)c3ccccc3)[C@]3(O)C[C@H](OC(=O)[C@H](O[Si](OCCCCCCCC)(OCCCCCCCC)OCCCCCCCC)[C@@H](NC(=O)c4ccccc4)c4ccccc4)C(C)=C([C@@H](OC(C)=O)C(=O)[C@]12C)C3(C)C` [2b, 2′,7-Di-O-(Tri-n-octyloxysilyl)paclitaxel], the “∼krel of hydrolysis at C2′” value turned out to be 3800 and the “∼krel of hydrolysis at C7” value is on record as 340.
With “2′-(Trimenthyloxysilyloxy)docetaxel [4d]”, the “∼krel of hydrolysis at C2′” value amounted to 0.88.
Consider 2′-O-(Triisopropoxysilyl)docetaxel [4c], for which the “∼krel of hydrolysis at C2′” value is given as 260.
On to 2′-O-(Triethoxysilyl)docetaxel [4a], for which the “difference in krel, triethyl vs trioctyl silicate” value is ~3 and the “∼krel of hydrolysis at C2′” value is given as 6500.
Take `CC(=O)O[C@H]1C(=O)[C@@]2(C)[C@H]([C@H](OC(=O)c3ccccc3)[C@]3(O)C[C@H](OC(=O)[C@H](O[Si](OC(C)=O)(OC(C)(C)C)OC(C)(C)C)[C@@H](NC(=O)c4ccccc4)c4ccccc4)C(C)=C1C3(C)C)[C@]1(OC(C)=O)CO[C@@H]1C[C@@H]2O` [1g, 2′-O-(Di-tert-butoxyacetoxysilyl)paclitaxel]: the “∼krel of hydrolysis at C2′” value is 1900.
Regarding “2′-(Di-tert-butoxyethoxysilyl)docetaxel [4e]”, the “∼krel of hydrolysis at C2′” value is 5.0.
Take `CC(=O)O[C@H]1C(=O)[C@@]2(C)[C@H]([C@H](OC(=O)c3ccccc3)[C@]3(O)C[C@H](OC(=O)[C@H](O[Si](OC4CC(C)CCC4C(C)C)(OC4CC(C)CCC4C(C)C)OC4CC(C)CCC4C(C)C)[C@@H](NC(=O)c4ccccc4)c4ccccc4)C(C)=C1C3(C)C)[C@]1(OC(C)=O)CO[C@@H]1C[C@@H]2O` (some centres unmarked) [1d, 2′-[(Trimenthyloxy)silyl]paclitaxel]: the “∼krel of hydrolysis at C2′” value was 1.0.
On to `CCO[Si](OCC)(OCC)O[C@@H](C(=O)O[C@H]1C[C@@]2(O)[C@@H](OC(=O)c3ccccc3)[C@@H]3[C@]4(OC(C)=O)CO[C@@H]4C[C@H](O)[C@@]3(C)C(=O)[C@H](OC(C)=O)C(=C1C)C2(C)C)[C@@H](NC(=O)c1ccccc1)c1ccccc1` [1a, 2′-O-[(Triethoxy)silyl]paclitaxel], for which the “difference in krel, triethyl vs trioctyl silicate” value was ~3 and the “∼krel of hydrolysis at C2′” value was found to be 18000.
With `CCCCCCCCO[Si](OCCCCCCCC)(OCCCCCCCC)O[C@H]1C[C@H]2OC[C@@]2(OC(C)=O)[C@H]2[C@H](OC(=O)c3ccccc3)[C@]3(O)C[C@H](OC(=O)[C@H](O)[C@@H](NC(=O)c4ccccc4)c4ccccc4)C(C)=C([C@@H](OC(C)=O)C(=O)[C@]12C)C3(C)C` [3b, 7-O-(Tri-n-octyloxysilyl)paclitaxel], the “∼krel of hydrolysis at C7” value stood at 450.
As for `CCO[Si](OCC)(OCC)O[C@H]1C[C@H]2OC[C@@]2(OC(C)=O)[C@H]2[C@H](OC(=O)c3ccccc3)[C@]3(O)C[C@H](OC(=O)[C@H](O)[C@@H](NC(=O)c4ccccc4)c4ccccc4)C(C)=C([C@@H](OC(C)=O)C(=O)[C@]12C)C3(C)C` [3a, 7-O-(Triethoxysilyl)paclitaxel], the “∼krel of hydrolysis at C7” value was determined as 2200.
`CCO[Si](O[C@@H](C(=O)O[C@H]1C[C@@]2(O)[C@@H](OC(=O)c3ccccc3)[C@@H]3[C@]4(OC(C)=O)CO[C@@H]4C[C@H](O)[C@@]3(C)C(=O)[C@H](OC(C)=O)C(=C1C)C2(C)C)[C@@H](NC(=O)c1ccccc1)c1ccccc1)(OC(C)(C)C)OC(C)(C)C` [1f, 2′-O-[(Di-tert-butoxy)(ethoxy)silyl]paclitaxel]: the “∼krel of hydrolysis at C2′” value was determined as 5.6.
With `CC(=O)O[C@H]1C(=O)[C@]2(C)[C@@H](O[Si](OC(C)C)(OC(C)C)OC(C)C)C[C@H]3OC[C@@]3(OC(C)=O)[C@H]2[C@H](OC(=O)c2ccccc2)[C@]2(O)C[C@H](OC(=O)[C@H](O[Si](OC(C)C)(OC(C)C)OC(C)C)[C@@H](NC(=O)c3ccccc3)c3ccccc3)C(C)=C1C2(C)C` [2c, 2′,7-Di-O-(triisopropoxysilyl)paclitaxel], the “∼krel of hydrolysis at C2′” value was found to be 520 and the “∼krel of hydrolysis at C7” value worked out at 46.
On to “2′-O-(Tri-n-octyloxysilyl)docetaxel [4b]”, for which the “∼krel of hydrolysis at C2′” value came to 2600.
